bovine MsrA act = bovine MsrA enzyme activators, primary screen, biochemical, absorbance, HTS. purified bovine MsrA, absorbance read-out. activation, % at 10.6 µM. 360,000 compounds, 0.3% hits. AID 602163, 2012; in the data active means activation above about 7.5%;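 further: 0% = vehicle and 100% = reference activator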
MsrA inh = bovine MsrA enzyme inhibitors, primary screen, biochemical, absorbance, HTS | Methionine sulfoxide reductase A (Bos taurus) | inhibition, % at 15.5 µM | 360,000 compounds, 0.75% hits | purified bovine MsrA, absorbance read-out; in the data active means inhibition above about 4.5%;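 further: 0% = vehicle wells with enzyme and 100% = reference inhibitor wells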
NR2E3 ag-1 = inhibitors of NR2E3-RetCOR corepressor binding, primary screen, NR2E3 agonist project, biochemical, TR-FRET, GST-NR2E3, biotin-RetCOR; Photoreceptor-specific nuclear receptor (Homo sapiens), Q9Y5X4; 1536-well; inhibition of corepressor binding, % at 4.78 µM; 320,000 compounds, 0.12% hits; AID 2300, 2010;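 active means percent inhibition above the cutoff of mean plus 3 SD of all tested compounds, set per screening campaign, cut at about 20% in these data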;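 further: 0% = DMSO wells and 100% = biotin wells as full block of FRET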
Target sequence (Q9Y5X4 whole entry, looked up): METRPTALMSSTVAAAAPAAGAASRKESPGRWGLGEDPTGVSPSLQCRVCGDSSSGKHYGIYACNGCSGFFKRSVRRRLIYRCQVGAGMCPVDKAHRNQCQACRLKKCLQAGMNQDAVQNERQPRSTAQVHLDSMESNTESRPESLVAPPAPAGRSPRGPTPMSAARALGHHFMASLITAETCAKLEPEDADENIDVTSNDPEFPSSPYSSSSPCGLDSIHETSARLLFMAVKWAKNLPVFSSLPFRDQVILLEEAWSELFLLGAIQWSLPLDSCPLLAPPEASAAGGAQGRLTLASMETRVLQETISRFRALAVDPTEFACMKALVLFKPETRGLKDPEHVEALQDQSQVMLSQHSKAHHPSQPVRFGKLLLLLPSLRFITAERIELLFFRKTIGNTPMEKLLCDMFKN
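System: GST-NR2E3 and biotin-RetCOR proteins; probe or stimulus: 7 nM biotin-RetCOR; doses: compound at 4.8 µM, single dose; schedule: Compound–protein incubation for 5 h at 4 °C; detection: time-resolved FRET; read-out: percent inhibition; controls: biotin wells as high control, 0.6% DMSO wells as low control; format: 1536-well plates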
NadD block = inhibitors of S. aureus NadD, primary screen, biochemical, colorimetric, uHTS; AID 602399, 2012; purified NadD enzyme, colorimetric absorbance read-out; Nicotinate-nucleotide adenylyltransferase NadD (Staphylococcus aureus N315); 360,000 compounds, 0.78% hits; inhibition, % at 20 µM; in the data active means inhibition above about 26%
NR2E3 ag-2 = NR2E3 agonists in two-hybrid cells, primary screen, cell-based, luminescence, CHO-S, Gal4-NCOR/VP16-NR2E3. Photoreceptor-specific nuclear receptor (Homo sapiens), Q9Y5X4. luciferase. inhibition of corepressor binding, % at 3.98 µM. 360,000 compounds, 0.35% hits. AID 602229, 2012;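 active means inhibition above the mean of all tested compounds plus 3 SD, cut at about 70% in these data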;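 further: 0% = DMSO with NR2E3 transfected cells and 100% = cells lacking NR2E3 construct; higher means lower luciferase signal from less NR2E3 corepressor binding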
GalR3 antag = GalR3 antagonists in HEK293 cells, primary screen, cell-based, fluorescence readout; HEK293 GalR3-CNG cAMP membrane potential fluorescence; galR3 body fused to GalR1 C-terminus; Galanin receptor type 3 (Homo sapiens), O60755; AID 651719, 2012; inhibition, % at 3 µM; 360,000 compounds, 0.44% hits;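 active means inhibition above the screen-wide average plus 3 SD, cut at about 13% in these data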;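 further: forskolin and galanin both at EC90 stimulate the cells; cAMP rise reported by CNG channel membrane potential dye signal; 0% = forskolin plus galanin with DMSO and 100% = forskolin alone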
Target sequence (O60755 1-299 limits assumed): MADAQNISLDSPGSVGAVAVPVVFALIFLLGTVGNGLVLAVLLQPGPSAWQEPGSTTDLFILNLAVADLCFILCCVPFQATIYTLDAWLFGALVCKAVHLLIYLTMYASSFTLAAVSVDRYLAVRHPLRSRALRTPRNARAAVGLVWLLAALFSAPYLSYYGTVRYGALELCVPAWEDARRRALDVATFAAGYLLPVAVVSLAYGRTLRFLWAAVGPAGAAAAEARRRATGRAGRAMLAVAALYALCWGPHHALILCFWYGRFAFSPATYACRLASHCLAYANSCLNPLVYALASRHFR
NadD conf = inhibitors of S. aureus NadD, confirmation, biochemical, colorimetric, single concentration | shares compounds with NadD block | purified S. aureus NadD, colorimetric enzyme assay | 2,000 compounds, 13% hits | AID 624309, 2012 | inhibition, % at 20 µM; in the data active means inhibition mostly above about 42%, no sharp cut-off; inactive means mostly below about 42%
Starred values were filed as active, the others as inactive; . = not tested or not shown. Sampled rows, rich in hits. Any-hit rate of the full collection: about 2.5%.

SMILES | bovine MsrA act | MsrA inh | NR2E3 ag-1 | NadD block | NR2E3 ag-2 | GalR3 antag | NadD conf
Cc1ccc(C)c(N2CCN(C(=O)c3ccc4nc(-c5ccco5)c(-c5ccco5)nc4c3)CC2)c1 | 1 | 3 | 0 | 64* | -10 | 3 | 12
CN(C)c1cccc(N=C2C=C(N3CCOCC3)CC(C)(C)C2)c1 | -5 | 3 | 0 | 16 | -20 | -1 | .
COc1ccc(O)c(/C=N/NS(=O)(=O)c2ccc(C)cc2)c1 | -3 | 1 | 6 | 1 | -25 | -11 | .
COc1ccc(-c2csc3ncnc(N4CCN(S(=O)(=O)c5cccc(Br)c5)CC4)c23)cc1 | -5 | 0 | -2 | 31* | 2 | -1 | 18
NC1=NC(=O)/C(=C\C=C\c2ccccc2)S1 | 4 | 3 | -4 | -2 | -36 | 0 | .
O=C(/C=C/c1ccco1)NCC(=O)N/N=C/c1ccccc1[N+](=O)[O-] | -10 | 1 | 3 | -3 | 0 | 0 | .
C/C(=N\NC(=O)C(O)(c1ccccc1)c1ccccc1)c1ccc(C)o1 | 1 | 1 | -5 | 0 | -6 | -4 | .
COc1ccc(NC(=O)CSc2nc(=O)n(CCN3CCOCC3)c3c2CCC3)cc1 | -3 | 1 | -1 | -4 | -4 | 2 | .
COc1ccc(C(C(=O)NC2CCCC2)N(C(=O)c2snc(-c3ccc(F)cc3)c2N)c2cccc(F)c2)cc1 (stereo not given) | -2 | -1 | -2 | 39* | -5 | 2 | 6
Cc1cc(C)n2nc(SCC(=O)c3ccccc3)nc2n1 | -1 | 0 | 3 | 8 | -13 | 0 | .
CC(C)CC(=O)/C=C/n1c(=S)oc2ccccc21 | -4 | -1 | 1 | -1 | -18 | -2 | .
Cc1cccc(NC2=C(C#N)C(=O)NC3(CCCC3)S2)c1 | -3 | 1 | 0 | 1 | -33 | -7 | .
CC(=O)c1cccc(OCC(=O)Nc2cc(Cl)ccc2-n2cncn2)c1 | -4 | -2 | -1 | 3 | -9 | 2 | .
O=C(Nc1ccc(F)cc1)Nc1ccc(N2CCCC2)c(S(=O)(=O)Nc2ccccc2Cl)c1 | -7 | 1 | 0 | 30* | -4 | -7 | 28
Cc1ccc(Cc2cnc(NC(=O)C3CCCO3)s2)cc1 (stereo not given) | -3 | -1 | 4 | -3 | -162 | 1 | .
N#Cc1c(NC(=O)CN2C(=O)c3ccccc3C2=O)oc(-c2ccccc2)c1-c1ccccc1 | -3 | 0 | 1 | 33* | -21 | -6 | 15
O=C(c1ccc2c(c1)[nH]c(=S)n1c3ccccc3nc21)N1CCN(c2cccc(Cl)c2)CC1 | -1 | 0 | -1 | 39* | -24 | 1 | 9
Cc1cccc(C(=S)N2CCOCC2)n1 | -1 | 1 | -2 | 1 | -17 | -3 | .
CCOc1ccc(C2=C(C=Nc3c(C)n(C)n(-c4ccccc4)c3=O)C(c3ccc(F)cc3)c3ccccc3O2)cc1 (stereo not given) | -4 | . | 2 | 46* | -2 | . | 14
CCC(=O)N(Cc1ccc2c(c1)OCO2)Cc1cc2cc(OC)ccc2[nH]c1=O | -1 | 1 | -6 | 33* | -13 | -3 | 12
N#C/C(=C/c1cn(-c2ccccc2)nc1-c1cccc(OCc2ccccc2)c1)C(=O)NCCCn1ccnc1 | -3 | 3 | 3 | 41* | -21 | 3 | -2
CC(C)C[C@@H](CNCC(=O)[C@H](CC(=O)O)NC(=O)c1[nH]cnc1C(=O)N[C@H](CN)CC(C)C)NC(=O)c1nc[nH]c1C(=O)N[C@@H](Cc1ccccc1)C(=O)O | -3 | 0 | . | 35* | -31 | -4 | 52*
COc1ccc(C2C(C#N)=C3NC(=O)c4c(sc5c4CCCCC5)N3C3=C2C(=O)CC(C)(C)C3)cc1 (stereo not given) | -4 | 0 | 0 | 61* | -23 | -2 | 25
O=C(N/C(=C\c1cccnc1)c1nc2ccccc2[nH]1)c1cccc(Br)c1 | -3 | 2 | -2 | 10 | 10 | -3 | .
CC(=O)Nc1ccc(S(=O)(=O)NC(C)c2ccncc2)cc1 (stereo not given) | 0 | 1 | 5 | 0 | -4 | -5 | .
SMILES | bovine MsrA act | MsrA inh | NR2E3 ag-1 | NadD block | NR2E3 ag-2 | GalR3 antag | NadD conf
CN(c1ccccc1)S(=O)(=O)c1ccc(Cl)c(C(=O)Nc2nc3ccccc3[nH]2)c1 | -3 | -1 | -4 | 11 | -36 | -1 | .
CCc1nc2c(OCc3ccccc3C(=O)OC)cccn2c1N(C)C(=O)c1cccs1 | -2 | 0 | . | 2 | -16 | -5 | .
COc1cc(NC(=O)CSCc2cnn(-c3ccccc3)c2-n2cccc2)cc(OC)c1 | 1 | 0 | 0 | -8 | -10 | -2 | .
CCCCOC(=O)c1c(C)oc2ccc(NS(=O)(=O)c3ccc4c5c(cccc35)C(=O)N4)cc12 | -6 | 0 | -6 | 32* | -2 | 0 | 34
CCOc1ccc(S(=O)(=O)Nc2ccc(C(=O)N/N=C/c3c(C)nn(-c4ccccc4)c3N3CCCC3)cc2)cc1 | -2 | 2 | 1 | 33* | -26 | -3 | 24
CCOc1cc(S(=O)(=O)NCc2ccc(OC)cc2)c(OCC)cc1-n1cnnn1 | -3 | 0 | 4 | -1 | -44 | -7 | .
O=C(Nc1cccc(S(=O)(=O)NCc2ccco2)c1)c1cc(-c2ccccc2)nc2ccccc12 | -3 | 2 | 2 | 35* | 29 | -3 | 32
Cc1ccc(OCC(=O)Nc2nnc(S(=O)(=O)N3CCC(C)CC3)s2)cc1 | -3 | 1 | -2 | 26* | -13 | -9 | 10
O=C(/C=C/Nc1ccc(S(=O)(=O)Nc2ncccn2)cc1)c1ccc(Cl)c(Cl)c1 | -3 | -1 | 2 | 40* | -7 | 0 | 3
COc1cc2nc(N(CCCN(C)C)C(=O)c3ccc(S(=O)(=O)N4CCc5ccccc54)cc3)sc2cc1OC | -6 | 1 | 1 | 34* | 10 | -4 | 21
COc1cc(NC(=O)CSc2ncnc3sc4c(c23)CCC(C)C4)c(C(=O)O)cc1OC (stereo not given) | 0 | -1 | 5 | 36* | 17 | -6 | 21
COc1ccc(S(=O)(=O)Nc2cccc(-c3ccc(N4CCCCCC4)nn3)c2)c(OC)c1 | -4 | 1 | -1 | 28* | -56 | -2 | 36
O=C(Nc1ccc(C2=NCCN2)cc1)c1ccc(C(=O)Nc2ccc(C3=NCCN3)cc2)c(Cl)c1 | 0 | 1 | -6 | 30* | -31 | 0 | 13

Bioassay records from PubChem BioAssay.
